Reference: PubChem BioAssay
The source made the active and inactive calls. Unless noted, no stated cut-off is given here; in the data, active means inhibition above about 30%; inactive means the rest.

Assays:
[1] = reducers of endogenous Her2 protein level, primary screen, SKBR3 breast tumor cells, AlphaScreen, ATP viability (AID 461;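 active means Her2 level under about 52% in both replicate screens, with viability over 70% of control, limit read from the data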;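 on Her2 level: lower value means less Her2 protein in the cells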;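 on viability: percent of carrier control wells set as 100% viability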); conditions: 18-24 h, measured here: SKBR3 viability, ATP luminescence, at 10 µM
[2] = target: Receptor tyrosine-protein kinase erbB-2 (Homo sapiens) (UniProt P04626); assay: as above; conditions: 18-24 h, at 10 µM, stronger effect = lower value
[3] = SK-BR-3 cell growth inhibitors, pilot screen, 24 h, human (AID 572;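 active means viability at or below 10% of carrier control in both of two separate runs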;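 further: compound exposure lasted between 18 and 24 h rather than exactly 24 h; 100% = carrier-treated control wells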); conditions: SK-BR-3 viability, CellTiter-Glo luminescence, at 10 µM, stronger effect = lower value
[4] = HUVEC growth inhibition – cell-based, human, primary screen (AID 575;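 active means viability at or below 30% in both replicate assays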;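 further: 100% = median of untreated cell wells with 0.1% DMSO on each plate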); conditions: HUVEC proliferation, CellTiter-Glo luminescence, 72 h; at 10 µM; stronger effect = lower value
In short: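 Timing: 72 h treatment at 37 °C; material: HUVEC primary cells; technique: CellTiter-Glo luminescence measuring cellular ATP; controls: vehicle and MePR control wells; measure: percent of median DMSO-control luminescence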

[5] = growth inhibitors of H69AR lung tumor, primary screen, human, duplicate replicates (AID 580;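 active means viability at or under a set limit in both replicates, limit being median viability minus 3 SD, cut at about 48% in these data, passing the limit was not always enough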;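 further: 100% = mean luminescence of untreated wells and 0% = no signal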); conditions: H69AR lung tumor cells viability, ATP luminescence, 72 h; at 10 µM; stronger effect = lower value
[6] = reversal of MRP1-mediated doxorubicin resistance, pilot screen, H69AR cells, doxorubicin co-treatment (AID 601;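 active means viability loss from added drug above about 55%, and viability with drug at most 40%, in both replicates, limit read from the data, passing the limit was not always enough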); conditions: CellTiter-Glo, 72 h, at 10 µM; for differential viability (reversal): stronger effect = higher value
[7] = 384-well plate pilot, post-Golgi transport modulator project, inhibition of yeast transport mutant growth (AID 636; in the data active means inhibition above about 31%); conditions: absorbance 615 nm, about 18 h, stronger effect = higher value
[8] = growth suppression of yeast trafficking mutant, preliminary HTS, modulators of trafficking downstream of Golgi apparatus project, 1536-format plate, OD 615 nm (AID 637); conditions: yeast transport mutant growth, absorbance 615 nm, 18 h; stronger effect = higher value
[9] = H69AR cells + 2 uM doxorubicin, measured here: viability with 2 uM doxorubicin, stronger effect = lower value
[10] = H69AR cells, compound alone cytotoxicity

Chain of Receptor tyrosine-protein kinase erbB-2 (Homo sapiens) (P04626 whole entry, looked up): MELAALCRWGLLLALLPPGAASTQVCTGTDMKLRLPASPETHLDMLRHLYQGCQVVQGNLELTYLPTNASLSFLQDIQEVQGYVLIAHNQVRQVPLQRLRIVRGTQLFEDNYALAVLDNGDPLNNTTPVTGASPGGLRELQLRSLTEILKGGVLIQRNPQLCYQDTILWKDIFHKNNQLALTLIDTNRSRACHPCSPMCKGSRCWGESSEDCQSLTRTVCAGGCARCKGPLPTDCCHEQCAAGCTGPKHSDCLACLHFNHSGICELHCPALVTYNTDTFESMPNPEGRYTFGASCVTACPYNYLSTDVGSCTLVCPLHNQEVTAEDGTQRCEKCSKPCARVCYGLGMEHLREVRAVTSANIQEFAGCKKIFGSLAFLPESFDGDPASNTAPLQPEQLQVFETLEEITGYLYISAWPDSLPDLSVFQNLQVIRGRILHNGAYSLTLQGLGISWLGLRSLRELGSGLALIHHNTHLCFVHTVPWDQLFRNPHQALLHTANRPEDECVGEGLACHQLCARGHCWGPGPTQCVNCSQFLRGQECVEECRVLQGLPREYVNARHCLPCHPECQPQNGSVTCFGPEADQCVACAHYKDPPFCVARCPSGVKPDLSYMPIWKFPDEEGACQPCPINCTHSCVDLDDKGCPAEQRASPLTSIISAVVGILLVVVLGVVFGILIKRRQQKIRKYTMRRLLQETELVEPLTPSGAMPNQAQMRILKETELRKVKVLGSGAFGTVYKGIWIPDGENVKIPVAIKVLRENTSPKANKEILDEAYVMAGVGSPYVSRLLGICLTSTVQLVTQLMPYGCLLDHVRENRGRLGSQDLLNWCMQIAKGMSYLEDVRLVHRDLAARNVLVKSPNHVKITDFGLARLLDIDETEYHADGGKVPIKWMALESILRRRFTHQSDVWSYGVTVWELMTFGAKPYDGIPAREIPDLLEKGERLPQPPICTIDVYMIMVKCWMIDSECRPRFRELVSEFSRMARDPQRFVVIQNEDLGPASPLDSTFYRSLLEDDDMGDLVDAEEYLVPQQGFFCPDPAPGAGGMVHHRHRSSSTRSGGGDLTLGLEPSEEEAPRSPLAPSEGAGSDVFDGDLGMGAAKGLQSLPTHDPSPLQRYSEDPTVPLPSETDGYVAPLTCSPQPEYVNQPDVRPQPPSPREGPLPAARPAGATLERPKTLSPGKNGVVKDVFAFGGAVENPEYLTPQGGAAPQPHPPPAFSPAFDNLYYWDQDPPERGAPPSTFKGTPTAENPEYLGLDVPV

Structure (SMILES)	viability [1] [%]	Her2 level [2]	viability [3]	viability [4]	viability [5]	differential viability (reversal) ([6]; H69AR cells + 2 uM doxorubicin)	viability [6, 9] [%]	viability [6, 10] [%]	inhibition [7]	inhibition [8]
O=C(CSCCSCC(=O)c1ccco1)c1ccco1	83.5	96% (inactive)	83.5% (inactive)	77.3% (inactive)	101% (inactive)	11.3% (inactive)	90	101	0.13% (inactive)	8.85% (inactive)
COc1cccc(C(=O)N2CCCC(c3nc(-c4cccs4)no3)C2)c1 (stereo not given)	98	81.5% (inactive)	98% (inactive)	93.4% (inactive)	95.5% (inactive)	2.9% (inactive)	92.6	95.5	-7.43% (inactive)	4.26% (inactive)
COc1ccc(CCNc2nc(N3CCOCC3)nc(N3CCOCC3)n2)cc1OC	81	91% (inactive)	81% (inactive)	108% (inactive)	96.7% (inactive)	2.03% (inactive)	94.6	96.7	0.4% (inactive)	-4.84% (inactive)
CCC(C)OC(=O)n1ccc(C(=O)Nc2nccs2)n1 (stereo not given)	106	84% (inactive)	106% (inactive)	91.4% (inactive)	91.4% (inactive)	-4.24% (inactive)	95.6	91.4	0.53% (inactive)	-4.19% (inactive)
COc1ccccc1CNC(=O)CCNC(=O)Cn1ccc2ccccc2c1=O	93	92% (inactive)	93% (inactive)	98.3% (inactive)	100% (inactive)	12.8% (inactive)	87.4	100	-0.13% (inactive)	4.59% (inactive)
COCCNC(=O)C(c1ccc(C)o1)N(Cc1ccc(OC)cc1)C(=O)Cn1nnc2ccccc21 (stereo not given)	102	98% (inactive)	102% (inactive)	102% (inactive)	97.8% (inactive)	-6.28% (inactive)	104	97.8	-0.53% (inactive)	-0.82% (inactive)
Cc1ccc(NC(=O)CSc2nnc(-c3ccncc3)n2C)cc1C	90	117% (inactive)	90% (inactive)	110% (inactive)	92.2% (inactive)	3.42% (inactive)	88.8	92.2	1.08% (inactive)	25.9% (inactive)
CCOCCCn1c(=S)[nH]c2cc3c(cc2c1=O)OCO3	99	102% (inactive)	99% (inactive)	96.3% (inactive)	97.6% (inactive)	4.13% (inactive)	93.4	97.6	-3.38% (inactive)	-2.79% (inactive)
CCOC(=O)c1c(C)[nH]c(C(=O)COC(=O)C2CC2C)c1C (stereo not given)	117	116% (inactive)	117% (inactive)	99.4% (inactive)	102% (inactive)	15.7% (inactive)	85.8	102	-4.93% (inactive)	0.48% (inactive)
CCC(C(=O)NC1CCCC1)N(Cc1ccco1)C(=O)Cn1nnc(-c2ccc(C)cc2)n1 (stereo not given)	97.5	97% (inactive)	97.5% (inactive)	106% (inactive)	92.3% (inactive)	-1.87% (inactive)	94.2	92.3	-3.33% (inactive)	-3.44% (inactive)
CC1(C)NC(=O)N(CNc2cc(Cl)ccc2Cl)C1=O	104	87.5% (inactive)	104% (inactive)	85.7% (inactive)	96.4% (inactive)	0.94% (inactive)	95.5	96.4	-3.55% (inactive)	-1.82% (inactive)
CC1CCN(S(=O)(=O)c2cn(CC(=O)N3CCN(C)CC3)c(=O)c3ccccc23)CC1	122	97% (inactive)	122% (inactive)	104% (inactive)	97.4% (inactive)	0.39% (inactive)	97	97.4	-1.69% (inactive)	-7.46% (inactive)
CC(=O)Nc1ccc(S(=O)(=O)N2CCC(c3nc4ccccc4[nH]3)CC2)cc1	93	81.5% (inactive)	93% (inactive)	78.9% (inactive)	93.6% (inactive)	9.73% (inactive)	83.9	93.6	-3.78% (inactive)	0% (inactive)
CCCCc1ccc(NC(=O)c2c(C)noc2C)cc1	105	94.5% (inactive)	105% (inactive)	96% (inactive)	89.4% (inactive)	0.065% (inactive)	89.3	89.4	-3.68% (inactive)	4.43% (inactive)
COc1ccc(N2CCN(c3nc4c(c(=O)[nH]c(=O)n4C)n3CCCc3ccccc3)CC2)cc1	120	102% (inactive)	120% (inactive)	94% (inactive)	84.9% (inactive)	-2.09% (inactive)	87	84.9	-6.8% (inactive)	0.48% (inactive)
CC1(c2ccc(Cl)cc2)NC(=O)N(CC(=O)NC(=O)NCc2ccco2)C1=O (stereo not given)	96	80.5% (inactive)	96% (inactive)	61.5% (inactive)	107% (inactive)	26.4% (inactive)	81	107	-3.82% (inactive)	-0.33% (inactive)

Structure (SMILES)	viability [1] [%]	Her2 level [2]	viability [3]	viability [4]	viability [5]	differential viability (reversal) ([6]; H69AR cells + 2 uM doxorubicin)	viability [6, 9] [%]	viability [6, 10] [%]	inhibition [7]	inhibition [8]
COc1ccccc1-n1c(C)nnc1SCC(N)=O	127	113% (inactive)	127% (inactive)	101% (inactive)	91.6% (inactive)	13.9% (inactive)	77.7	91.6	-5.33% (inactive)	-0.65% (inactive)
CCOc1ccccc1NC(=O)CSc1c(C)n[nH]c1C	90	88% (inactive)	90% (inactive)	109% (inactive)	113% (inactive)	19.8% (inactive)	92.7	113	-3.07% (inactive)	-3.71% (inactive)
O=C(CCN1CCN(c2ccc(F)cc2)CC1)Nc1ccccc1F	91.5	91% (inactive)	91.5% (inactive)	90.4% (inactive)	86% (inactive)	-5.33% (inactive)	91.3	86	-5.73% (inactive)	4.75% (inactive)
CC(C)CC(c1nnnn1CC1CCCO1)N1CCN(Cc2ccc3c(c2)OCO3)CC1 (stereo not given)	86.5	70% (inactive)	86.5% (inactive)	90% (inactive)	96.7% (inactive)	8.46% (inactive)	88.2	96.7	-6.08% (inactive)	-9.34% (inactive)
Cc1cc(NC(=O)c2ccc3c(c2)C(=O)N(Cc2cccnc2)C3=O)no1	96.5	110% (inactive)	96.5% (inactive)	106% (inactive)	102% (inactive)	0.045% (inactive)	102	102	-1.07% (inactive)	12.5% (inactive)
COc1ccccc1N1CCN(C(=O)c2oc3cc(C)c(C)cc3c2C)CC1	117	104% (inactive)	117% (inactive)	82.4% (inactive)	92.7% (inactive)	-2.22% (inactive)	94.9	92.7	-1.18% (inactive)	-2.62% (inactive)
CCn1c(=O)cc(SCC(=O)Nc2cccnc2)c2ccccc21	91.5	89.5% (inactive)	91.5% (inactive)	56.5% (inactive)	104% (inactive)	14.7% (inactive)	89.3	104	-1.32% (inactive)	1.43% (inactive)
O=C(CCN1C(=O)C2C3C=CC(C3)C2C1=O)NCCc1ccccc1Cl (stereo not given)	95	68.5% (inactive)	95% (inactive)	94.2% (inactive)	95.2% (inactive)	10.5% (inactive)	84.7	95.2	-6.49% (inactive)	-5.08% (inactive)
C=CCNC(=O)CSc1ccc(Cl)cc1	88.5	106% (inactive)	88.5% (inactive)	109% (inactive)	81.4% (inactive)	-7.45% (inactive)	88.8	81.4	-4.21% (inactive)	3.11% (inactive)
Cn1c(=O)c2c(nc(NCc3ccc4c(c3)OCO4)n2Cc2ccccc2F)n(C)c1=O	82	60% (inactive)	82% (inactive)	105% (inactive)	76% (inactive)	-8.01% (inactive)	84	76	-3.65% (inactive)	7.3% (inactive)
Cc1cc(C)nc(SCC(=O)Nc2ccc(S(=O)(=O)Nc3nccs3)cc2)n1	110	107% (inactive)	110% (inactive)	97.4% (inactive)	95.7% (inactive)	4.67% (inactive)	91	95.7	-1.76% (inactive)	5.9% (inactive)
CCSc1ccccc1C(=O)Nc1cccc(OC)c1	110	97% (inactive)	110% (inactive)	115% (inactive)	98.4% (inactive)	11.7% (inactive)	86.6	98.4	-8.49% (inactive)	-3.33% (inactive)
COC(=O)c1cccc(NC(=O)CSc2nnc(COc3ccc(C#N)cc3)n2-c2ccccc2)c1	92	112% (inactive)	92% (inactive)	105% (inactive)	87.8% (inactive)	-1.66% (inactive)	89.4	87.8	3.38% (inactive)	-3.02% (inactive)
CC(=O)Nc1c(-c2ccc(F)cc2)nc2ccccn12	94.5	107% (inactive)	94.5% (inactive)	114% (inactive)	87.7% (inactive)	-19.5% (inactive)	107	87.7	-4.67% (inactive)	1% (inactive)
Cc1ccc(CCNC(=O)C2CCCN(S(=O)(=O)c3cnc[nH]3)C2)cc1 (stereo not given)	102	121% (inactive)	102% (inactive)	101% (inactive)	101% (inactive)	6.71% (inactive)	94	101	-0.8% (inactive)	-2.17% (inactive)
